Assay results taken from paper PMC3831729 (Indian Journal of Pharmaceutical Sciences, 2013).
≈ marks a conversion by molar mass, not a printed value.

Assays:
Coryne bacterium = assay: Zone of inhibition, disk diffusion; assay type: cell-based
[1] = tested on: M. tuberculosis H37Rv (MTB); assay: Microplate alamar blue assay; assay type: cell-based, Mycobacterium tuberculosis; settings: MABA, screened at 100-1.56 μg/ml; - indicates no inhibition
[2] = tested on: M. tuberculosis H37Rv versus NIH 3T3; assay: Selectivity index; design: species or system Mycobacterium tuberculosis; settings: IC50 NIH 3T3 / MIC M. tuberculosis H37Rv
Method in brief: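 SI = IC50/MIC. MIC against M. tuberculosis H37Rv came from broth microdilution microplate alamar blue assay (MABA), with compounds tested at 100-1.56 μg/ml. […] IC50 was derived by nonlinear regression of % inhibition against log10 concentration.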

Bacillus lentus = assay: Zone of inhibition, disk diffusion; assay type: cell-based
Escherichia coli = assay: Zone of inhibition, disk diffusion; assay type: cell-based; settings: E. coli, 100 μg/disk
Rhodospirillum rubrum = assay: MIC, two-fold serial dilution; assay type: cell-based; settings: 24 h, read-out: R. ruberum MIC× 10^−3
Vibrio cholerae = assay: MIC, two-fold serial dilution; assay type: cell-based; settings: 24 h, read-out: V. cholerae MIC× 10^−3
Candida albicans = assay: MIC, two-fold serial dilution; assay type: cell-based; settings: read-out: C. albicans MIC× 10^−3
Method in brief: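 Fungal MIC determined by two-fold serial dilution, with clotrimazole as reference standard. Growth was scored visually after 72-96 h incubation. MIC was taken as the lowest concentration with no visible growth.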

In the case of `CC1=NN(CNc2ccc(Cl)cc2)C(=O)C1=NNn1c(-c2ccccc2)nc2ccccc2c1=O` [QP4, 3-{2-[-1-{[(4-chlorophenyl)amino]methyl}-3-methyl-5-oxo-4,5-dihydro-1H-pyrazol-4-ylidene] hydrazin-1-yl}-2-phenyl-3,4-dihydroquinazolin-4-one], the “C. bacterium % of I” value (Coryne bacterium) was 90%.

For `O=C(O)c1cn(C2CC2)c2cc(N3CCNCC3)c(F)cc2c1=O` [CFN, ciprofloxacin], the “TB Activity MIC×10^-3 (MTB37RV)” value [1] was 09.40 ×10^-3 μM/ml.

In the case of `O=C1NN=C(N=Cc2ccc(O)cc2O)C1=NNn1c(-c2ccccc2)nc2ccccc2c1=O` [QSP3, 3-{2-[-3-[-[(2,4-dihydroxyphenyl)methylidene]amino]-5-oxo-4,5-dihydro-1H-pyrazol-4-ylidene] hydrazin-1-yl}-2-phenyl-3,4-dihydroquinazolin-4-one], the “Selective Index (SI) (SI=IC50/MIC)” value [2] was 08.35.

For `CC(=O)NCN1N=C(C)C(=NNn2c(-c3ccccc3)nc3ccccc3c2=O)C1=O` [QP9, N-{[-3-methyl-5-oxo-4-[2-(4-oxo-2-phenyl-3,4-dihydroquinazolin-3-yl)hydrazin-1-ylidene]-4,5-dihydro-1H-pyrazol-1-yl]methyl}acetamide], the “B. lentus % of I” value (Bacillus lentus) was 95% and the “Selective Index (SI) (SI=IC50/MIC)” value [2] was 18.16.

`CC[C@@H](CO)NCCN[C@@H](CC)CO` [Ethambutol, ethambutol] was tested, and the “TB Activity MIC×10^-3 (MTB37RV)” value [1] was 07.60 ×10^-3 μM/ml.

For `O=C1NN=C(N=Cc2ccccc2)C1=NNn1c(-c2ccccc2)nc2ccccc2c1=O` [QSP1, 3-{2-[-5-oxo-3-[-(phenylmethylidene)amino]-4,5-dihydro-1H-pyrazol-4-ylidene]hydrazin-1-yl}-2-phenyl-3,4-dihydroquinazolin-4-one], the “Selective Index (SI) (SI=IC50/MIC)” value [2] was 10.92.

`CC1=NN(CNc2ccc(C(=O)O)cc2)C(=O)C1=NNn1c(-c2ccccc2)nc2ccccc2c1=O` [QP6, 4-({[-3-methyl-5-oxo-4-[2-(4-oxo-2-phenyl-3,4-dihydroquinazolin-3-yl)hydrazin-1-ylidene]-4,5-dihydro-1H-pyrazol-1-yl]methyl}amino)benzoic acid] was tested, and the “C. bacterium % of I” value (Coryne bacterium) was 90% and the “antibacterial activity relative to standard drug ciprofloxacin” value (Escherichia coli) was 1.5 times.

With `CC1=NN(CNc2ccc(O)cc2)C(=O)C1=NNn1c(-c2ccccc2)nc2ccccc2c1=O` [QP3, 3-{2-[-1-{[(4-hydroxyphenyl)amino]methyl}-3-methyl-5-oxo-4,5-dihydro-1H-pyrazol-4-ylidene] hydrazin-1-yl}-2-phenyl-3,4-dihydroquinazolin-4-one] the “Selective Index (SI) (SI=IC50/MIC)” value [2] was 01.16.

With `CC1=NN(CNC(=O)c2ccccc2)C(=O)C1=NNn1c(-c2ccccc2)nc2ccccc2c1=O` [QP11, N-{[-3-methyl-5-oxo-4-[2-(4-oxo-2-phenyl-3,4-dihydroquinazolin-3-yl)hydrazin-1-ylidene]-4,5-dihydro-1H-pyrazol-1-yl]methyl}benzamide] the “B. lentus % of I” value (Bacillus lentus) was 95% and the “TB Activity MIC×10^-3 (MTB37RV)” value [1] was 06.49 ×10^-3 μM/ml.

For `O=C1NN=C(N=Cc2ccc(O)c(O)c2)C1=NNn1c(-c2ccccc2)nc2ccccc2c1=O` [QSP4, 3-{2-[-3-[-[(3,4-dihydroxyphenyl)methylidene]amino]-5-oxo-4,5-dihydro-1H-pyrazol-4-ylidene] hydrazin-1-yl}-2-phenyl-3,4-dihydroquinazolin-4-one], the MIC (Rhodospirillum rubrum) was 26.7 µM (≈ 12.5 µg/mL), the MIC (Vibrio cholerae) was 26.7 µM (≈ 12.5 µg/mL) and the MIC (Candida albicans) was 26.7 µM (≈ 12.5 µg/mL).

With `O=C1NN=C(N=Cc2ccccc2O)C1=NNn1c(-c2ccccc2)nc2ccccc2c1=O` [QSP2, 3-{2-[-3-[-[(2-hydroxyphenyl)methylidene]amino]-5-oxo-4,5-dihydro-1H-pyrazol-4-ylidene]hydrazin-1-yl}-2-phenyl-3,4-dihydroquinazolin-4-one] the “Selective Index (SI) (SI=IC50/MIC)” value [2] was 16.32.
